Measured values: PMC3638295 (International Journal of Medical Sciences, 2013)
No end group written: not given here.

How the values were obtained:
[1] = test system: DENV-2; test: Plaque formation assay; type: cell-based, DENV-2 (strain New Guinea C); conditions: dose-response curve
Procedure, shortened: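 LLC-MK2 monkey kidney cells (passage <50; DMEM + 10% FBS, 37°C, 5% CO2) were seeded at 3×10^5 cells/well and exposed to a mixture of about 200 PFU DENV-2 New Guinea C (grown in C6/36 cells) and peptide. Plaques per well were counted and normalized to untreated controls as percent inhibition. Run in triplicate.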

[2] = test system: LLC-MK2 cells; test: Cytotoxicity, MTS cell viability assay; type: cell-based, Rhesus Monkey; conditions: 1 to 500 µM peptide, 24, 48 and 72 hours, triplicate

AGVKDGKLDF [DET4]
maximum inhibition activity against DENV-2 ([1]; at 500 µM, mean ± SD, triplicate): 84.6% ± 5.6 | IC50 ([1]; read-out: IC50 against DENV-2, LLC-MK2 cells): 35 µM

IGVRPGKLDL [DET3]
Toxicity compared to untreated control [2]: highest toxic effect compared to other peptides
